Test results as given in ChEMBL document CHEMBL5126597, “Indazole MRL-871 interacts with PPARγ via a binding mode that induces partial agonism” (Bioorg Med Chem, 2022).
Active and inactive are the calls of the source. The calls are words filed in the database; no cut-off is given here.

Legend:
[1] = target: T1, Peroxisome proliferator-activated receptor gamma (Homo sapiens) (UniProt P37231); test: Stabilization of PPARgamma LBD (unknown origin) assessed as change in melting temperature by differential scanning fluorimetry
T1 sequence (whole entry): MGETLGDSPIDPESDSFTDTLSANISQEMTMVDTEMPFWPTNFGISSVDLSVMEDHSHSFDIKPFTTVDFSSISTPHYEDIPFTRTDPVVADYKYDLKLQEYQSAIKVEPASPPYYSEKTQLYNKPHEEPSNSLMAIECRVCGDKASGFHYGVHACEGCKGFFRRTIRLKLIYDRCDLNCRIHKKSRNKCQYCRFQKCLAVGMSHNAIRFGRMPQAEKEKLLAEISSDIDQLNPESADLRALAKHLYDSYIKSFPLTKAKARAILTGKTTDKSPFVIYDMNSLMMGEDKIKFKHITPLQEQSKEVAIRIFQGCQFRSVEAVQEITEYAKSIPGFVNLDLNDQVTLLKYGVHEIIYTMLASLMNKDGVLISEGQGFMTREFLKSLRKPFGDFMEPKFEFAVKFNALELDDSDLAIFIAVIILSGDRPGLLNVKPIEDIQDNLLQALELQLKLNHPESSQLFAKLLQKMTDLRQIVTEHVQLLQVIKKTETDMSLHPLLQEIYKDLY

[2] = target: T1, Peroxisome proliferator-activated receptor gamma (Homo sapiens); test: Stabilization of PPARgamma LBD (unknown origin) assessed as change in melting temperature in presence of SR16832 by differential scanning fluorimetry
[3] = Stabilization of PPARgamma LBD (unknown origin)/FITC-labeled PGC-1alpha (unknown origin) protein-protein interaction assessed as dissociation constant by fluorescence anisotropy assay; parameters: species or system Homo sapiens
In short: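 Fluorescence anisotropy coactivator interaction assay: PPARγ LBD titrated to fluorophore-labelled PGC-1α peptide (10 nM) with DMSO or ligand at 10 µM. n = 3; representative data shown as mean ± s.d.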

[4] = target: T1, Peroxisome proliferator-activated receptor gamma (Homo sapiens); test: Stabilization of PPARgamma LBD (unknown origin) assessed as change in melting temperature in presence of GW9662 by differential scanning fluorimetry
[5] = target: T1, Peroxisome proliferator-activated receptor gamma (Homo sapiens); test: Stabilization of PPARgamma LBD (unknown origin) assessed as melting temperature at 14 uM by differential scanning fluorimetry
In short: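 Differential scanning fluorimetry of PPARγ LBD (3.5 µM) with or without ligand at 14 µM (four equivalents) to obtain melting temperature. n ≥ 3, mean ± s.d.; with vs without compound compared by unpaired t-test.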

[6] = target: T1, Peroxisome proliferator-activated receptor gamma (Homo sapiens); test: Binding affinity to PPARgamma LBD (unknown origin) assessed as increase in thermal stability by differential scanning fluorimetry; conditions: filed as partial agonist

Structure (SMILES)	ΔTm [1]	ΔTm [2]	Kd [3]	ΔTm [4]	Tm [5]	Activity [6]
COc1ccc2nccc(NC(=O)c3cc([N+](=O)[O-])ccc3Cl)c2c1	4.4 °C	–	–	–	–	–
O=C(Nc1ccccc1)c1cc([N+](=O)[O-])ccc1Cl	3.9 °C	–	–	–	–	–
CN(CCOc1ccc(CC2SC(=O)NC2=O)cc1)c1ccccn1 (stereo not given) [ROSIGLITAZONE]	–	-0.1 °C	370 nM	0 °C	–	–
O=C(O)c1ccc(-c2nn(C(=O)c3c(Cl)cccc3C(F)(F)F)c3ccccc23)cc1	–	-0.6 °C	710 nM	1.1 °C	50.2 °C	Active
